Reference: ChEMBL document CHEMBL1154850, “Dragonamide E, a modified linear lipopeptide from Lyngbya majuscula with antileishmanial activity” (J Nat Prod, 2010)
Square brackets hold non-standard residues; d marks the D form. Peptide text beside a SMILES is read from it. * marks the point of attachment. NMeF = CN[C@@H](Cc1ccccc1)C(=O)O; NMeV = CN[C@H](C(=O)O)C(C)C; X1 = C#CCCCC[C@H](C)C(=O)*; X2 = C#CCCC/C=C(\C)C(=O)*

What was measured:
Type in all cases: functional, organism-based
Leishmania donovani = test: Antileishmanial activity against Leishmania donovani LD-1S/MHOM/SD/00-1S amastigotes after 72 hrs by PicoGreen fluorescence assay
In short: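 Axenic amastigotes of WHO reference strain LD-1S/MHOM/SD/00-strain 1S; assay run as in earlier work.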

Trypanosoma cruzi = test: Antiparasitic activity against Trypanosoma cruzi Tulahuen C4 infected african green monkey Vero cells expressing beta-galctosidase after 5 days; details: 120 h
In short: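 Parasite is a transgenic β-galactosidase-expressing Trypanosoma cruzi, Tulahuen strain clone C4; assay run as in earlier work.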

Plasmodium falciparum = test: Antimalarial activity against chloroquine-resistant Plasmodium falciparum Indochina W2 infected human erythrocytes assessed as uptake of PicoGreen after 48 hrs; details: Indochina W2, 48 h

Compound	IC50 (Leishmania donovani) [µM]	IC50 (Trypanosoma cruzi) [µM]	IC50 (Plasmodium falciparum) [µM]
C[C@@H]1[C@H](O)[C@@H](C)/C=C/C=C/C=C/C=C/C=C/C=C/C=C/[C@H](O[C@@H]2O[C@H](C)[C@@H](O)[C@H](N)[C@@H]2O)C[C@@H]2O[C@](O)(C[C@@H](O)C[C@@H](O)[C@H](O)CC[C@@H](O)C[C@@H](O)CC(=O)O[C@H]1C)C[C@H](O)[C@H]2C(=O)O [AMPHOTERICIN B]	0.1		
C#CCCCC[C@H](C)C(=O)N(C)[C@H](C(=O)N(C)[C@H](C(=O)N(C)[C@H](C(=O)N(C)[C@@H](Cc1ccccc1)C(N)=O)C(C)C)C(C)C)C(C)C [DRAGONAMIDE A] (X1-[NMeV][NMeV][NMeV][NMeF]-NH2)	6.5	> 10	> 10
C#CCCCC[C@H](C)C(=O)N(C)[C@H](C(=O)N(C)[C@H](C(=O)N(C)[C@H](C(=O)N(C)[C@H](C(N)=O)C(C)C)C(C)C)C(C)C)C(C)C [DRAGONAMIDE B] (X1-[NMeV][NMeV][NMeV][NMeV]-NH2)	> 10	> 10	> 10
C#CCCC/C=C(\C)C(=O)N(C)[C@H](C(=O)N(C)[C@H](C(=O)N(C)[C@H](C(=O)N(C)[C@@H](Cc1ccccc1)C(N)=O)C(C)C)C(C)C)C(C)C [DRAGONAMIDE E] (X2-[NMeV][NMeV][NMeV][NMeF]-NH2)	5.1	> 10	> 10
C/C(=C\C=C\C[C@H](C)C(Cl)(Cl)Cl)C(=O)N[C@H](c1nccs1)C(C)C [HERBAMIDE B]	5.9	> 10	> 10
CC1CS(=O)(=O)CCN1/N=C/c1ccc([N+](=O)[O-])o1 (centres undefined) [NIFURTIMOX]		13.5	
